Efflux pump inh: inhibitors of Candida antifungal efflux pumps expressed in yeast | S. cerevisiae Candida pump triplex, Nile Red efflux | inhibition, % at 10 µM | actives 0.44% (n = 330,000);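 active = plate passing quality check with inhibition over a set limit, or well fluorescence over plate mean plus 4 SD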;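 also: Nile Red retained in pooled yeast measured as flow cytometry median fluorescence; higher means more Nile Red kept so more efflux inhibition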
MC4R barr agon: activates human MC4R beta-arrestin recruitment. P32245. U2OS MC4R beta-arrestin complementation, luminescence; percent of melanotan II response, DMSO zero. activation, % at 8.9 µM. actives 0.98% (n = 360,000). AID 540308;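 active = activation above a per-plate cutoff, the mean activation of sample wells on that plate plus 3 SD, cut at about 8% in these data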
Target sequence (P32245 whole entry, looked up): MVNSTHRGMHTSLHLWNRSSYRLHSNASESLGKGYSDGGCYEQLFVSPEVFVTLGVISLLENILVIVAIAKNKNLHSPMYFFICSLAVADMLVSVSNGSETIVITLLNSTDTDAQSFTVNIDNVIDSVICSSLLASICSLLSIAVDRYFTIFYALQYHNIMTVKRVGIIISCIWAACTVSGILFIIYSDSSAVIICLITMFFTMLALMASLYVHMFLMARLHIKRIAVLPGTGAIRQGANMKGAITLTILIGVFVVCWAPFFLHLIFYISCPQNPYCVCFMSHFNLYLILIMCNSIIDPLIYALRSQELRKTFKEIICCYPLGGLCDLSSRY
GalR3 antag: human GalR3 antagonism; inhibition, % at 3 µM; HEK293 GalR3-CNG cAMP membrane potential fluorescence; galR3 body fused to GalR1 C-terminus; actives 0.44% (n = 360,000); O60755;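 active = inhibition above the screen-wide average plus 3 SD, cut at about 13% in these data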;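 also: forskolin and galanin both at EC90 stimulate the cells; cAMP rise reported by CNG channel membrane potential dye signal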
Target sequence (O60755 1-299 limits assumed): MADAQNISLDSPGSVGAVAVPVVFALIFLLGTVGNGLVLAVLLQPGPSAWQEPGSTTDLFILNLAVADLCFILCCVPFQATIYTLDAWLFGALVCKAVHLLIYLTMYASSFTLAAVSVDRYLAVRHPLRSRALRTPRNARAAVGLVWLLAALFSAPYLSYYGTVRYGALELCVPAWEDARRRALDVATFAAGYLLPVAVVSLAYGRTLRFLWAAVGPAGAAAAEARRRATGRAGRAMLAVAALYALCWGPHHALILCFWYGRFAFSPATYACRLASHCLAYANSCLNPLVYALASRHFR
H9c2 TAG inh: inhibitors of triacylglycerol accumulation | inhibition, % at 12.5 µM | AID 651582 | H9c2 cells, Nile Red lipid (TAG) fluorescence; cells loaded with 200 µM oleic acid | actives 0.66% (n = 230,000);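 active = pattern-corrected inhibition of lipid staining of at least 50% with the nuclear-stain viability signal not falling by more than 50%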
Calb FLC: affects C. albicans growth with fluconazole | C. albicans CaCi-2 (fluconazole-resistant clinical isolate) + fluconazole, Alamar Blue growth, 48 h | growth inhibition, % (no concentration beside the values) | actives 0.57% (n = 300,000);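 active = growth inhibition above about 58% in most replicates, limit read from the data, passing the limit was not always enough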;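 also: all wells also contain fluconazole at 8 µg/ml as a sub-toxic cotreatment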
MC4R antagonist: blocks human MC4R cAMP signaling; P32245; MC4R-expressing cells, MTII-stimulated cAMP, LANCE TR-FRET; inhibition, % at 6.5 µM; actives 0.48% (n = 360,000); AID 540295;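 active = inhibition above its plate's cutoff, the mean of tested wells on that plate plus 3 SD, cut at about 29% in these data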
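Test system: U2OS cells stably expressing human melanocortin 4 receptor (MC4R); also added: Melanotan II challenge; compound: 6.5 µM single dose; timing: 30-min compound preincubation, 1-h Melanotan II challenge, 1-h detection, room temperature; signal: Eu-cAMP/anti-cAMP TR-FRET, emission 671 nm; repeats: one well per compound, no replicates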
GalR3 conf: GalR3 (human) antagonism, confirmation; shares compounds with GalR3 antag; actives 59% (n = 1,600); HEK293 GalR3 CNG cAMP biosensor, membrane potential fluorescence; galR3 fused to GalR1 carboxy tail; challenged with forskolin and galanin at EC90; inhibition, % at 3 µM;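 active = inhibition above the primary screen's cutoff, the mean inhibition of all screened compounds plus 3 SD, cut at about 13% in these data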
CNG parental: parental cell agonism counter-screen for GalR3 antagonists; HEK293-CNG parental cells, cAMP membrane potential fluorescence; normalised: DMSO wells 0%, forskolin wells 100%; activation, % at 3 µM; shares compounds with GalR3 antag; AID 652268; actives 10% (n = 1,600); in the data active = activation above about 1.3%
Hits are given with their value; i = inactive; ? = inconclusive; nt = no result given. Hits are enriched below; roughly 2.9% of the tested compounds scored in any of these assays.

SMILES	Efflux pump inh	MC4R barr agon	GalR3 antag	H9c2 TAG inh	Calb FLC	MC4R antagonist	GalR3 conf	CNG parental
O=C(CN(Cc1cccs1)C(=O)CSc1nnc(COc2ccccc2)o1)NC1CCCCC1	i	i	12.6	nt	nt	i	i	i
Cc1ccc(Oc2ccc(C(=O)NCc3ccncc3)cc2)cc1	nt	i	82.6	i	i	i	96.6	i
CC(=NNC(=S)N1CCCCC1)c1cccc(C)n1	nt	i	i	i	nt	i	nt	nt
O=C(c1ccc(CNS(=O)(=O)c2ccccc2)cc1)N1CCN(Cc2ccccc2)CC1	i	i	20.9	nt	i	i	i	i
C(=C\c1ccccc1)/CN1CCN(C(c2cccc3ccccc23)c2nnnn2C2CCCC2)CC1 (stereo not given)	nt	nt	i	nt	nt	nt	nt	nt
O=C(c1cc(COc2cccc(C(F)(F)F)c2)on1)N1CCC(c2ccccc2)CC1	i	i	i	i	i	i	nt	nt
CCOc1ccc(NC(=S)NC(=O)c2c(Cl)cnn2CC)c([N+](=O)[O-])c1	i	i	14	nt	i	i	i	i
C[C@H](NCCc1ccc(O)cc1)[C@H](O)c1ccc(O)cc1	i	i	39	i	nt	i	62	i
COc1ccc(C2c3c(-c4cc(Cl)c(C)cc4O)n[nH]c3C(=O)N2Cc2cccnc2)cc1OC (stereo not given)	i	i	63.7	i	i	i	66.8	i
COc1ccc2c(c1)c(C(=O)N/N=C/c1ccccc1Cl)c(C)n2C	i	i	i	i	i	i	nt	nt
COCCNc1nc(Oc2ccc(C(N)=O)cc2)c2sccc2n1	nt	i	i	i	nt	i	nt	nt
CC(C)=CCc1c2c(c3occ(-c4ccc(O)cc4)c(=O)c3c1O)C=CC(C)(C)O2	i	i	20.3	nt	i	i	24.3	i
COc1ccc(NC(=O)CS(=O)(=O)c2cn(CC(=O)N(C(C)C)C(C)C)c3ccccc23)c(OC)c1	i	i	i	i	nt	i	nt	nt
CCCn1nc(C(=O)NNC(=O)CCCOc2ccc(C)cc2)c2ccccc2c1=O	i	i	86	i	i	i	90	i
CN1CCCCC(NC(=O)c2cccc([N+](=O)[O-])c2)C1=O (stereo not given)	nt	nt	i	nt	nt	nt	nt	nt
Cc1nc2ccccc2n1Cc1ccc(Cl)cc1	i	i	87	i	nt	i	109	i
N#CC(c1c(Cl)cccc1N1CCCCC1)N1CCCCC1 (stereo not given)	nt	nt	i	nt	nt	nt	nt	nt
CCOC(=O)c1[nH]c2ccc(OCC)cc2c1NC(=O)CN1CCC2(CC1)OCCO2	i	i	i	nt	i	i	nt	nt
Cc1cc2c(cc1C)-n1nnnc1C(N(C)CCc1ccccc1)C(=O)N2 (stereo not given)	nt	nt	i	nt	nt	nt	nt	nt
CN(C)S(=O)(=O)c1cccc(-c2cn3cccnc3n2)c1	i	i	nt	i	i	i	i	i
COC(=O)C[C@@H]1CC[C@H](NS(=O)(=O)c2ccccc2F)[C@@H](CO)O1	nt	nt	i	nt	nt	nt	nt	nt
COc1ccc(CN2C(=O)C(CC(=O)NCc3ccco3)CC(C(=O)N3CCOCC3)=C2C)cc1 (stereo not given)	nt	i	i	i	nt	i	nt	nt
CC1C(=O)CC(c2ccc([N+](=O)[O-])cc2)NC1c1ccc([N+](=O)[O-])cc1 (stereo not given)	i	i	17.8	i	i	i	17.4	i
COc1ccc(C(=O)N2CCN(c3ccc([N+](=O)[O-])c(NCCc4ccc(OC)c(OC)c4)c3)CC2)cc1	i	i	24.2	nt	i	i	92.4	i
Cc1oc(-c2ccccc2)cc1C(=O)Nc1cccc(/C=C\C(=O)O)c1	i	i	71	i	i	i	91	i
SMILES	Efflux pump inh	MC4R barr agon	GalR3 antag	H9c2 TAG inh	Calb FLC	MC4R antagonist	GalR3 conf	CNG parental
Cc1cc(C(=O)NC2CCCc3c2cnn3-c2ccc(C(C)(C)C)cc2)nn1C (stereo not given)	i	i	97	i	i	i	106	i
CCCn1c2ccccc2c2nnc(SCc3[nH]c(=O)[nH]c3C(=O)CCCCC(=O)OCC)nc21	i	i	17	nt	i	i	i	i
CCC(Oc1cc(Cl)ccc1Cl)C(=O)NNC(=O)CCC(=O)O (stereo not given)	i	i	i	nt	i	i	nt	nt
CC(=O)NC(Cc1c[nH]c2ccccc12)C(=O)OCC(=O)Nc1ccc2c(c1)OCO2 (stereo not given)	i	i	15.4	i	i	i	i	i
NS(=O)(=O)c1ccc(NC(=O)c2ccc(S(=O)(=O)N3CCc4ccccc43)cc2)cc1	i	i	i	nt	i	i	nt	nt
Cc1ccc(NC(=O)c2ccc(CN3CCc4ccccc4C3)cc2)cc1	i	i	27.1	i	i	i	103.6	i
O=C(CSc1cccc2cccnc12)N/N=C/c1ccc(O)cc1	i	i	i	i	i	i	nt	nt
Cc1ccc(-n2c(=O)c3ccccc3n(CC(=O)NCc3ccco3)c2=O)cc1	i	i	i	i	i	i	nt	nt
Cc1ccc(Cn2cc(CN3CC(N4CCCC4)CS3(=O)=O)nn2)cc1 (stereo not given)	nt	nt	i	nt	nt	nt	nt	nt
N=C1/C(=C\c2ccc(-c3cc(Cl)cc(Cl)c3)o2)C(=O)N=C2SC=C(c3ccccc3)N12	i	i	13	nt	i	i	i	i
CCc1nc2c(OCc3ccc(F)c(F)c3)cccn2c1N(C)C(=O)C1CC1	nt	i	i	i	nt	i	nt	nt
CC(C)NC(=O)c1cc(-c2ccco2)nn1-c1ccc(Cl)cc1	i	i	i	nt	?	i	nt	nt
Cc1c(C(=O)NN)sc(-c2ccccc2)c1C#N	i	i	16	nt	i	i	i	i
O=C(COc1cc(Cl)c(Cl)cc1Cl)Nc1ccncc1	i	i	13	i	i	i	i	i
NCCCC[C@H](NC(=O)C1CCNCC1)c1nnc([C@@H](N)Cc2ccc(O)cc2)o1	nt	i	nt	i	i	i	i	i
Cc1cccc(C)c1NC(=O)COC(=O)c1c2c(nc3ccccc13)/C(=C\c1ccc3c(c1)OCO3)CCC2	i	i	nt	nt	nt	i	i	i
CCCCCC[n+]1ccccc1/C=C/c1ccc(N(C)C)cc1	nt	i	16	i	nt	i	16	41
COc1cc([N+](=O)[O-])cc(/C=N/NC(=O)C(O)(c2ccccc2)c2ccccc2)c1O	i	i	i	i	i	i	nt	nt
CCOC(=O)c1cnc(-n2nc(C)cc2C)nc1NC1CCCCC1	i	i	34	i	i	i	73	6.8
CCCCCCCC[n+]1cccc2c3ccccc3ccc21	i	i	64.9	i	102.0	i	54.1	3.1
COc1cc2c(cc1OC)-c1cc(N3CCCc4ccccc43)nc(=O)n1CC2	i	i	47.1	nt	i	i	59.6	i

Compound activity deposited in PubChem by several laboratories.
